Assay results reported in ChEMBL document CHEMBL4673294, “The discovery of quinoline derivatives, as NF-κB inducing kinase (NIK) inhibitors with anti-inflammatory effects in vitro, low toxicities against T cell growth” (Bioorg Med Chem, 2021).

Key:
[1] = target: T1, Mitogen-activated protein kinase kinase kinase 14 (Homo sapiens, UniProt Q99558); assay: Inhibition of recombinant N-terminal GST-fused human NIK (319 to 947 residues) expressed in baculovirus expression system assessed as residual activity at 2 uM incubated for 120 mins in presence of ATP by ADP-glo based luminescence assay relative to control
Outline: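 Single-point NIK enzyme activity at 2 μM compound with 10 μM ATP; human recombinant MAP3K14, 120 min room-temperature reaction, ADP-Glo luminescence read-out converted to ADP concentration.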
Target sequence in this assay (Q99558 whole entry, looked up, the tested form may be a part): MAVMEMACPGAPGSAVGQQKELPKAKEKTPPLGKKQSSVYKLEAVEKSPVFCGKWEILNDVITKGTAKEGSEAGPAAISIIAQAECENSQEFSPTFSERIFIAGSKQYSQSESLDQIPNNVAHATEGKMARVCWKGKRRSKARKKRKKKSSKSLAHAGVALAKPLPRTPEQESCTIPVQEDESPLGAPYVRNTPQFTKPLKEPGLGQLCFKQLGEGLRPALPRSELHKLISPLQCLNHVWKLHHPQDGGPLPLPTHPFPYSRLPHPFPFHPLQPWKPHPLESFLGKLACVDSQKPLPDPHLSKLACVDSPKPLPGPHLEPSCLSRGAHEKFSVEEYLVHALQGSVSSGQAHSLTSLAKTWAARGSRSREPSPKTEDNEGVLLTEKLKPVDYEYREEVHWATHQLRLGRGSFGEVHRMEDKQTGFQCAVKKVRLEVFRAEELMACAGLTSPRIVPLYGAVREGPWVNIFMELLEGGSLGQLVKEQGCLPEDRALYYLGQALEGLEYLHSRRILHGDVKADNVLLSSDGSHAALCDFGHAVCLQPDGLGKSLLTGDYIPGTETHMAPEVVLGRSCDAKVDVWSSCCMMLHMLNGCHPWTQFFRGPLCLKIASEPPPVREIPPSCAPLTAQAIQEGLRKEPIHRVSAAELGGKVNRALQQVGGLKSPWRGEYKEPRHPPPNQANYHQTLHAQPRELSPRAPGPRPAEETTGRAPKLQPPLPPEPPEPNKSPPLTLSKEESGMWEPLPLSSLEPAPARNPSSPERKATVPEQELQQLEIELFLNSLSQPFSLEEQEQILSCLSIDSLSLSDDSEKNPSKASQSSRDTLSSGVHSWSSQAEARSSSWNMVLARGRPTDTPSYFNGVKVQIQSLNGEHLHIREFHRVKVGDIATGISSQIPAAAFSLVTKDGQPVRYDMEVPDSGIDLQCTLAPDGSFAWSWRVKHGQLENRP

[2] = Antiinflammatory activity in mouse T cells assessed as inhibition of ConA-induced induced T cell proliferation at 2 uM incubated for 48 hrs by CCK8 assay relative to control; assay type: functional
Outline: (§1)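 Mouse splenic T cells, isolated by negative selection kit, seeded at 2×10^6 cells/mL in RPMI with penicillin/streptomycin and glutamine. Compound at 2 or 0.4 μM (triplicate wells), DMSO control; Con A 5 μg/mL added, 48 h at 37 °C, 5% CO2. CCK8 absorbance; inhibition rate from test, blank and control wells; three independent experiments.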

[3] = Antiinflammatory activity in mouse T cells assessed as inhibition of ConA-induced induced T cell proliferation at 0.4 uM incubated for 48 hrs by CCK8 assay relative to control; assay type: functional; outline: as §1
[4] = tested on: J774; assay: Antiinflammatory activity in mouse J774 cells assessed as inhibition of LPS-induced NO production at 1 uM preincubated for 2 hrs followed by LPS stimulation and measured after 22 hrs by Griess reagent based assay relative to control; assay type: functional; conditions: time 24 hrs
[5] = target: T1, Mitogen-activated protein kinase kinase kinase 14; assay: Inhibition of recombinant N-terminal GST-fused human NIK (319 to 947 residues) expressed in baculovirus expression system incubated for 120 mins in presence of ATP by ADP-glo based luminescence assay
Outline: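 NIK kinase activity by ADP-Glo: human recombinant MAP3K14 in Tris pH 7.5 buffer with 100 μM Na3VO4, 2 mM DTT, 0.02 mg/mL BSA, 2 mM MgCl2, 5% DMSO; 10 μM ATP; 120 min at room temperature. ADP-Glo reagent 40 min, then detection reagent 40 min; luminescence converted to ADP via standard curve. IC50 from curve fitting; mean ± SD of two independent experiments.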
Target sequence in this assay (Q99558 whole entry, the tested form may be a part): as the sequence (Q99558 whole entry, looked up, the tested form may be a part) above

[6] = Cytotoxicity against mouse T cells assessed as cell growth inhibition at 10 uM after 48 hrs by CCK8 assay; assay type: cell-based
Outline: (§2)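 Unstimulated mouse splenic T cells (no Con A) exposed to compound at 10 μM; growth measured by absorbance, with rate computed from test, blank and control well absorbances; mean ± SD of three independent experiments.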

[7] = Cytotoxicity against mouse T cells assessed as cell growth inhibition at 10 uM after 48 hrs by CCK8 assay relative to control; assay type: cell-based; conditions: read-out: GI; outline: as §2
[8] = tested on: JJN-3; assay: Antiproliferative activity against human JJN-3 cells transfected with plasmid expressing NIK; assay type: functional, cell-based
[9] = Cmax in Sprague-Dawley rat at 10 mg/kg, po administered as single dose by LC-MS analysis; assay type: ADME, organism-based; parameters: route oral, dose 10 mg/kg; conditions: in vivo
Outline: (§3)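 Male Sprague-Dawley, 8 weeks old, fasted overnight, n = 3; single gavage at 10 mg/kg as 1 mg/mL suspension in 0.5% CMC-Na/0.2% Tween 80. Plasma precipitated with acetonitrile plus internal standards; LC/MS quantitation.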

[10] = Clearance in Sprague-Dawley rat at 1 mg/kg, iv administered as single bolus dose by LC-MS analysis; assay type: ADME, organism-based; conditions: in vivo
Outline: (§4)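 Male Sprague-Dawley, 8 weeks old, fasted overnight, n = 3; single IV bolus via tail vein at 1.0 mg/kg in DMSO:PEG200:saline 20:20:60 (0.2 mg/mL). Plasma protein-precipitated with acetonitrile containing internal standards, analysed by LC/MS.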

[11] = Oral bioavailability in Sprague-Dawley rat at 10 mg/kg administered as single dose by LC-MS analysis; assay type: ADME, organism-based; conditions: in vivo
[12] = Elimination half life in monkey liver microsomes incubated for 10 mins followed by potassium phosphate buffer addition and measured up to 60 mins by LC-MS analysis; assay type: ADME, Macaca mulatta, Microsome; conditions: rhesus monkey, time <=70 min, read-out: LambdaZ
Outline: (§5)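 The test compound was pre-incubated with liver microsomes at 37 °C for 10 min. NCF60 wells received 100 mM potassium phosphate buffer and were incubated 1.0 h at 37 °C. The reaction was stopped with a 1:1 tolbutamide/labetalol mixture at 0, 5, 15, 30 and 60 min, then vortexed and centrifuged at 4 °C. Remaining parent compound in the supernatant was measured by LC-MS, and T1/2 was calculated by first-order kinetics.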

[13] = Intrinsic clearance in dog liver microsomes assessed per mg protein incubated for 10 mins followed by potassium phosphate buffer addition and measured up to 60 mins by LC-MS analysis; assay type: ADME, Canis lupus familiaris, Microsome; conditions: time <=70 min, read-out: CLH
Outline: (§6)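 Rat, dog, monkey and human liver microsomes: compound preincubated with microsomes 10 min at 37 °C; samples quenched at 0, 5, 15, 30, 60 min with tolbutamide/labetalol, plus a 60 min no-cofactor control with 100 mM potassium phosphate buffer. Centrifuged, remaining compound by LC-MS; T1/2 and CL by first-order kinetics.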

[14] = Half life in Sprague-Dawley rat at 1 mg/kg, iv administered as single bolus dose by LC-MS analysis; assay type: ADME, organism-based; conditions: in vivo; outline: as §4
[15] = Intrinsic hepatic clearance in rat; assay type: ADME; conditions: in vivo, read-out: CLH
Outline: (§7)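 In vivo intrinsic clearance scaled from microsomal CLint (mL/min/mg protein) × microsomal protein per g liver × liver weight per kg body weight.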

[16] = Elimination half life in dog liver microsomes incubated for 10 mins followed by potassium phosphate buffer addition and measured up to 60 mins by LC-MS analysis; assay type: ADME, Canis lupus familiaris, Microsome; conditions: time <=70 min, read-out: LambdaZ; outline: as §5
[17] = Intrinsic hepatic clearance in monkey; assay type: ADME, Macaca mulatta; conditions: rhesus monkey, in vivo; read-out: CLH; outline: as §7
[18] = AUC (0 to infinity) in Sprague-Dawley rat at 10 mg/kg, po administered as single dose by LC-MS analysis; assay type: ADME, organism-based; parameters: route oral, time infinity, dose 10 mg/kg; conditions: in vivo
Outline: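 Male Sprague-Dawley rats, 8 weeks old, fasted overnight, were dosed once by oral gavage. The compound was suspended at 1.0 mg/mL in saline with 0.5% CMC-Na and 0.2% Tween 80. Plasma concentrations were followed over time. Plasma was deproteinised with acetonitrile containing verapamil and glibenclamide, diluted with water and analysed by LC/MS. Values are mean ± SD, n = 3 rats.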

[19] = Volume of distribution in Sprague-Dawley rat at 1 mg/kg, iv administered as single bolus dose by LC-MS analysis; assay type: ADME, organism-based; conditions: in vivo; outline: as §4
[20] = AUC (0 to infinity) in Sprague-Dawley rat at 1 mg/kg, iv administered as single bolus dose by LC-MS analysis; assay type: ADME, organism-based; parameters: route intravenous, time infinity, dose 1 mg/kg; conditions: in vivo
Outline: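 Male Sprague-Dawley rats, 8 weeks old, fasted overnight, received a single rapid tail-vein bolus. Vehicle was DMSO:PEG200:saline 20:20:60 v/v/v at 0.2 mg/mL. Plasma concentrations were followed over time. Plasma was deproteinised with acetonitrile containing verapamil and glibenclamide, diluted with water and analysed by LC/MS. Values are mean ± SD, n = 3 rats.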

[21] = Intrinsic clearance in rat liver microsomes assessed per mg protein incubated for 10 mins followed by potassium phosphate buffer addition and measured up to 60 mins by LC-MS analysis; assay type: ADME, Microsome; conditions: time <=70 min, read-out: CLH; outline: as §6
[22] = Tmax in Sprague-Dawley rat at 10 mg/kg, po administered as single dose by LC-MS analysis; assay type: ADME, organism-based; conditions: in vivo; outline: as §3
[23] = Elimination half life in human liver microsomes incubated for 10 mins followed by potassium phosphate buffer addition and measured up to 60 mins by LC-MS analysis; assay type: ADME, Microsome; conditions: time <=70 min, read-out: LambdaZ; outline: as §5
[24] = Half life in Sprague-Dawley rat at 10 mg/kg, po administered as single dose by LC-MS analysis; assay type: ADME, organism-based; conditions: in vivo; outline: as §3
[25] = Intrinsic hepatic clearance in dog; assay type: ADME, Canis lupus familiaris; conditions: in vivo, read-out: CLH; outline: as §7
[26] = Intrinsic hepatic clearance in human; assay type: ADME; conditions: read-out: CLH; outline: as §7
[27] = Intrinsic clearance in human liver microsomes assessed per mg protein incubated for 10 mins followed by potassium phosphate buffer addition and measured up to 60 mins by LC-MS analysis; assay type: ADME, Microsome; conditions: time <=70 min, read-out: CLH; outline: as §6
[28] = Initial plasma concentration in Sprague-Dawley rat at 1 mg/kg, iv administered as single bolus dose by LC-MS analysis; assay type: ADME, organism-based; outline: as §4
[29] = Intrinsic clearance in monkey liver microsomes assessed per mg protein incubated for 10 mins followed by potassium phosphate buffer addition and measured up to 60 mins by LC-MS analysis; assay type: ADME, Macaca mulatta, Microsome; conditions: rhesus monkey, time <=70 min, read-out: CLH; outline: as §6
[30] = Elimination half life in rat liver microsomes incubated for 10 mins followed by potassium phosphate buffer addition and measured up to 60 mins by LC-MS analysis; assay type: ADME, Microsome; conditions: time <=70 min, read-out: LambdaZ; outline: as §5

Cn1cc(-c2ccnc3ccc(C#CC(C)(C)O)cc23)cn1
Activity [1]: 99.1%

CNc1cc(-c2cn[nH]c2)c2cc(C#CC(C)(O)c3nccs3)ccc2n1 (stereo not drawn)
inhibition at 2 µM [2]: 34.5% | inhibition at 0.4 µM [3]: 18.4% | inhibition at 1 µM [4]: 46.5% | IC50 [5]: 26 nM

CC(O)(C#Cc1ccc2nc(O)cc(-c3cn[nH]c3)c2c1)c1nccs1 (stereo not drawn)
inhibition at 2 µM [2]: 27.2% | inhibition at 0.4 µM [3]: 23.3% | inhibition at 1 µM [4]: 31.4% | Activity [6]: Non-Toxic | IC50 [5]: 38.6 nM

O=C(Nc1ccc2nccc(-c3cn[nH]c3)c2c1)C1CCCC1
Activity [1]: 83.6%

CC(O)(/C=C/c1ccc2nccc(-c3cn[nH]c3)c2c1)c1nccs1 (stereo not drawn)
IC50 [5]: 2080 nM

CC(O)(C#Cc1ccc2nccc(-c3cn[nH]c3)c2c1)c1cccs1 (stereo not drawn)
IC50 [5]: 524 nM

CC(C)(O)C#Cc1ccc2nccc(-c3cn[nH]c3)c2c1
IC50 [5]: 1720 nM

OC1(C#Cc2ccc3nccc(-c4cn[nH]c4)c3c2)CCCC1
IC50 [5]: 564 nM

CC(O)(C#Cc1ccc2c(c1)N(c1nc(N)ncc1Cl)CC2)c1nccs1 (stereo not drawn)
inhibition at 2 µM [2]: 59.6% | inhibition at 0.4 µM [3]: 19% | inhibition at 1 µM [4]: 43.9% | IC50 [5]: 4.9 nM | inhibition at 48 h, 10 µM [7]: 30%

COCCN(C)c1cc(-c2cn[nH]c2)c2cc(C#CC(C)(O)c3nccs3)ccc2n1 (stereo not drawn)
inhibition at 2 µM [2]: 53.1% | inhibition at 0.4 µM [3]: 33% | inhibition at 1 µM [4]: 51.4% | IC50 [5]: 5.2 nM | inhibition at 48 h, 10 µM [7]: 30%

CC(O)(C#Cc1ccc2nc(OCCN3CCOCC3)cc(-c3cn[nH]c3)c2c1)c1nccs1 (stereo not drawn)
Activity [1]: 92%

O=C(Nc1ccc2nccc(-c3cn[nH]c3)c2c1)c1nccs1
Activity [1]: 72.3%

CN(C)CCN(C)c1cc(-c2cn[nH]c2)c2cc(C#CC(C)(O)c3nccs3)ccc2n1 (stereo not drawn)
inhibition at 2 µM [2]: 22.7% | inhibition at 0.4 µM [3]: 19.9% | inhibition at 1 µM [4]: 34.6% | Activity [6]: Non-Toxic | IC50 [5]: 160 nM

CC(O)(C#Cc1ccc(N2CCOCC2)c(Nc2ncnc3[nH]ccc23)c1)c1nccs1 (stereo not drawn)
Activity [6]: Non-Toxic

CN1CCC(n2cc(-c3c[nH]nc3Cl)c3cc(C#CC(C)(C)O)c(F)cc32)CC1
EC50 [8]: 61 nM

CC(O)(C#Cc1ccc2nccc(-c3cn[nH]c3)c2c1)c1ccccn1 (stereo not drawn)
IC50 [5]: 591 nM

CC(O)(C#Cc1ccc2nccc(-c3cn[nH]c3)c2c1)c1nccs1 (stereo not drawn)
Cmax [9]: 311 ng/mL | clearance [10]: 43.3 mL/min/kg | bioavailability [11]: 21.7% | half-life [12]: 33.2 min | inhibition at 2 µM [2]: 52.5% | inhibition at 0.4 µM [3]: 36.1% | microsomal CLint [13]: 97.5 µL/min/mg | half-life [14]: 22.9 min | CLint scaled [15]: 199 mL/min/kg | inhibition at 1 µM [4]: 43.8% | half-life [16]: 14.2 min | CLint scaled [17]: 60.2 mL/min/kg | AUC(0-inf) [18]: 885 ng·h/mL | Vd [19]: 2.73 L/kg | AUC(0-inf) [20]: 408 ng·h/mL | Activity [6]: Non-Toxic | microsomal CLint [21]: 110 µL/min/mg | Tmax [22]: 54 min | half-life [23]: 33.1 min | half-life [24]: 71.4 min | CLint scaled [25]: 140 mL/min/kg | CLint scaled [26]: 40.2 mL/min/kg | microsomal CLint [27]: 42.6 µL/min/mg | IC50 [5]: 22.1 nM | C0 [28]: 1000 ng/mL | microsomal CLint [29]: 41.8 µL/min/mg | half-life [30]: 12.6 min

CN1CCN(c2cc(-c3cn[nH]c3)c3cc(C#CC(C)(O)c4nccs4)ccc3n2)CC1 (stereo not drawn)
inhibition at 2 µM [2]: 36.7% | inhibition at 0.4 µM [3]: 19.4% | inhibition at 1 µM [4]: 41% | IC50 [5]: 175 nM | inhibition at 48 h, 10 µM [7]: 30%

OC1(C#Cc2ccc3nccc(-c4cn[nH]c4)c3c2)CCCCC1
IC50 [5]: 6050 nM
